Activity calls are given as the source filed them. The calls are words filed in the database; no cut-off is given here.
Columns and labels:
[1] = test system: Candida albicans; assay: Effect on cell morphology in antibiotic resistant Candida albicans clinical isolate 08030809 assessed as intracellular inclusions at MIC to 2.5 times MIC after 30 mins by scanning electron microscopy; assay type: functional, organism-based
Outline: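 Exponential-phase C. albicans 08030809 was washed in PBS and resuspended in Sabouraud medium. Cells were treated 30 min at 37°C alongside a vehicle control. They were then fixed in 2.5% glutaraldehyde (4°C, 2 h) and 1% osmium tetroxide, dehydrated through graded ethanol, freeze-dried from tert-butanol, gold-coated and imaged by SEM. Images are typical of three experiments.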

[2] = test system: Mus musculus; assay: Antiinflammatory activity in antibiotic resistant Candida albicans clinical isolate 08030809 induced mouse vaginitis model assessed as reduction in IL-1beta secretion in vaginal tissue administered as intravaginal instillation measured on day 10 by ELISA; assay type: functional, organism-based; details: Vagina
Outline: (§1)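 Same estradiol-primed mouse model, infected intravaginally with C. albicans 08030809 and treated by intravaginal instillation (20 µL/mouse). Vaginal canals excised on day 10 of treatment and homogenised in 0.9% NaCl. Supernatant taken after 2,000 g for 15 min. TNF-α, IL-6, IL-1β and IL-10 measured by ELISA. Mean ± SE of three independent experiments; unpaired t-test versus vehicle.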

[3] = test system: Candida albicans; assay: Antimicrobial activity against antibiotic resistant Candida albicans clinical isolate 08032815 compound treated in PBS solution measured after 36 hrs by disc diffusion method; assay type: functional; details: isolate 08032815, 36 h
Outline: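 Salt-tolerance test: peptide at 2 mg/mL was prepared in sterile ddH2O, in 150 mM NaCl, or in PBS (150 mM NaCl, 2.7 mM KCl, 1.5 mM KH2PO4, 8 mM K2HPO4, pH 7.2). Anti-C. albicans activity was then assessed by inhibition zone on Sabouraud medium with 0.7% agar.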

[4] = test system: HEK293; assay: Cytotoxicity against HEK293 cells assessed as cell viability at 0.39 to 100 ug/ml after 24 hrs by MTT assay; assay type: cell-based; details: human, hek293, 24 h
Outline: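 HEK293 seeded at 1 × 10^5 cells/mL in DMEM with 10% fetal calf serum and penicillin-streptomycin, 37 °C, 5% CO2. Cells exposed to sample for 24 h, then given MTT (5 mg/mL); formazan dissolved in DMSO and read at 570 nm. Done in triplicate.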

[5] = test system: Candida albicans; assay: Antimicrobial activity against antibiotic resistant Candida albicans after 6 hrs by disc diffusion method in presence of human plasma; assay type: functional, organism-based
Outline: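 Peptide mixed with human plasma (final concentration 100 µM) at 37°C for up to 24 h. 10 µL aliquots were applied to C. albicans in Sabouraud medium with 0.7% agar. Inhibition zone diameters were read after 36 h.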

[6] = Induction of hemolysis in human RBC at 320 ug/mL after 30 mins; assay type: cell-based, Erythrocyte; details: red blood cells, read-out: Activity
Outline: (§2)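 Serial dilutions were incubated with human erythrocytes for 30 min at 37°C. Supernatant absorbance was read at 540 nm after centrifugation. Hemolysis is expressed as % of the 1% Triton X-100 lysis value, pooled from three independent experiments. The highest concentration tested was 320 µg/mL.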

[7] = test system: Mus musculus; assay: Antiinflammatory activity in antibiotic resistant Candida albicans clinical isolate 08030809 induced mouse vaginitis model assessed as reduction in IL-6 secretion in vaginal tissue at 50 ug administered as intravaginal instillation measured on day 10 by ELISA; assay type: functional, Vagina; outline: as §1
[8] = test system: Candida albicans; assay: Antimicrobial activity against antibiotic resistant Candida albicans clinical isolate 08032815 after 16 hrs by broth dilution method; assay type: functional; details: isolate 08032815, 16 h
Outline: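 Broth dilution MIC. Samples were serially diluted in 0.9% NaCl and mixed with Sabouraud broth and yeast suspension at 2 × 10^5 CFU/mL, then incubated 16 h at 28°C. Growth was read at 600 nm. MIC is the lowest concentration giving complete growth inhibition, reported as mean of three independent experiments.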

[9] = Hemolytic activity in human RBC after 30 mins; assay type: ADME, cell-based, Erythrocyte; outline: as §2
[10] = test system: Candida albicans; assay: Antimicrobial activity against antibiotic resistant Candida albicans clinical isolate 08030809 assessed as clone count at 10 times MIC after 24 hrs by colony counting assay (Rvb > 10^5 CFU); assay type: functional
[11] = test system: Mus musculus; assay: Antiinflammatory activity in antibiotic resistant Candida albicans clinical isolate 08030809 induced mouse vaginitis model assessed as reduction in IL-1beta secretion in vaginal tissue at 50 ug administered as intravaginal instillation measured on day 10 by ELISA; assay type: functional, Vagina; outline: as §1
[12] = test system: Mus musculus; assay: Antiinflammatory activity in antibiotic resistant Candida albicans clinical isolate 08030809 induced mouse vaginitis model assessed as microabscess number in vaginal tissue at 20 ug administered as intravaginal instillation measured after 16 days by hematoxylin-eosin staining based microscopic method (reference value: 61); assay type: functional, Vagina
Outline: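 Mice given weekly subcutaneous estradiol valerate (0.5 mg in 0.1 mL vegetable oil) 72 h before infection. Infected intravaginally with 20 µL of 10^7 CFU/mL C. albicans 08030809. Intravaginal instillation of 20 µL daily for 16 days. Vaginal canals excised after lavage, formalin-fixed, paraffin-embedded, HE-stained. Microabscesses counted per high-power field over 6 fields per section, three independent experiments.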

[13] = test system: Candida albicans; assay: Effect on cell membrane integrity in antibiotic resistant Candida albicans clinical isolate 08030809 at MIC measured every 2 mins upto 20 mins by SYTOX green nucleic acid staining-based fluorescence assay; assay type: functional, organism-based
Outline: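 Exponential-phase C. albicans 08030809 was washed and resuspended at 10^6 CFU/mL in 10 mM PBS pH 7.4. Cells were loaded with 0.1 µM (final) SYTOX Green for 15 min at 37°C with shaking, then test samples were added. Fluorescence (ex 488/em 530 nm) was recorded every 2 min as RFU. Mean ± SE of five independent experiments.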

[14] = test system: Escherichia coli; assay: Antimicrobial activity against Escherichia coli ATCC 25922 assessed as inhibition of […] growth after 16 hrs by broth dilution method; assay type: functional; details: ATCC 25922, 16 h
Outline: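 Broth dilution in LB broth; 100 µL of 2 × 10^5 CFU/mL bacterial suspension plus 10 µL sample (stock series in 0.9% NaCl) in 90 µL broth, 37°C for 16 h. Growth read as A600; MIC is the lowest concentration completely inhibiting growth. Mean of three independent experiments run in duplicate.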

[15] = test system: Mus musculus; assay: Antiinflammatory activity in antibiotic resistant Candida albicans clinical isolate 08030809 induced mouse vaginitis model assessed as reduction in IL-6 secretion in vaginal tissue administered as intravaginal instillation measured on day 10 by ELISA; assay type: functional, organism-based; details: Vagina; outline: as §1
[16] = test system: Candida albicans; assay: Antimicrobial activity against antibiotic resistant Candida albicans clinical isolate 08030809 assessed as clone count at 5 times MIC after 1 min by colony counting assay (reference value: 62 +/- 7 CFU); assay type: functional
[17] = test system: Mus musculus; assay: Antiinflammatory activity in antibiotic resistant Candida albicans clinical isolate 08030809 induced mouse vaginitis model assessed as reduction in IL-10 secretion in vaginal tissue at 20 ug administered as intravaginal instillation measured on day 10 by ELISA; assay type: functional, Vagina; outline: as §1
[18] = test system: Candida albicans; assay: Antimicrobial activity against antibiotic resistant Candida albicans clinical isolate 08030809 assessed as clone count at 10 times MIC after 1 hr by colony counting assay (reference value: 228 +/- 23 CFU); assay type: functional
[19] = test system: Candida albicans; assay: Antimicrobial activity against antibiotic resistant Candida albicans clinical isolate 08030809 assessed as clone count at 10 times MIC after 6 hrs by colony counting assay (reference value: 14536 +/- 2467 CFU); assay type: functional

H-VKRWKKWRWKWKKWV-NH2
Activity [1]: Active | Activity [2]: Dose-dependent effect | MIC [3]: 2.79 µg/mL | Activity [4]: Non-toxic | Activity [5]: Active | hemolysis at 0.5 h, 320 ug/mL [6]: 3.1% | inhibition (INH) [7]: 57% | MIC [8]: 2.79 µg/mL | HC10 ([9]; erythrocyte, 0.5 h): > 320 µg/mL | HC50 at 0.5 h ([9]; red blood cells): > 320 µg/mL | Activity [10]: 0 CFU | inhibition (INH) [11]: 63% | Activity [12]: <3 | Activity [13]: Active | MIC [14]: 9.38 µg/mL | Activity [15]: Dose-dependent effect | Activity [16]: 10 CFU | inhibition (INH) [17]: 39% | Activity [18]: 0 CFU | Activity [19]: 0 CFU

— ChEMBL document CHEMBL3779860, “A Designed Tryptophan- and Lysine/Arginine-Rich Antimicrobial Peptide with Therapeutic Potential for Clinical Antibiotic-Resistant Candida albicans Vaginitis” (J Med Chem, 2016)
